HCV NS3 hel inh: blocks Hepatitis C virus NS3 helicase unwinding. AID 1800. hit rate 0.56% among 290,000. NS3 helicase DNA unwinding, Cy5 molecular beacon fluorescence. inhibition, % at 10.9 µM;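 active = inhibition above the mean of all tested compounds plus 3 SD, set per campaign, cut at about 35% in these data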;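 also: 0% = DMSO wells and 100% = thioflavine S control wells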
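Assay system: hepatitis C virus NS3 helicase domain fragment enzyme. Also added: annealed dual-labelled DNA beacon duplex, ATP-started. Timing: 1 h reaction at 25 °C, ATP-initiated. Technique: Cy5 fluorescence at 0 and 60 min, beacon hairpin quenching. Evaluation: % inhibition of unwinding. Replication: one well per compound.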
FGF22 binding: shifts melting point of recombinant human FGF22. recombinant FGF22 thermal shift, SYPRO orange fluorescence; percent of sucrose octasulfate shift, DMSO zero. activity (Tm shift, normalised), % at 9.99 µM. AID 651658. hit rate 1.5% among 340,000;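 active = mean Tm shift, scaled 0 neutral to 100 positive control, at about 1.3% or above, every replicate too, limit read from the data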
Target sequence (Q9HCT0 whole entry, looked up): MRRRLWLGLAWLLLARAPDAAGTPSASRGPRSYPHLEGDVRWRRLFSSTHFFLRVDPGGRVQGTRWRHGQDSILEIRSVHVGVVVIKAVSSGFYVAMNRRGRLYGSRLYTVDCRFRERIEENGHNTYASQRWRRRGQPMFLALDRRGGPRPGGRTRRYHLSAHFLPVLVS
ZTA DNA inh: counter-screen for EBNA-1 inhibitors: inhibitors of Epstein-Barr virus ZTA. AID 2234. ZTA-DNA binding, fluorescence polarization. inhibition, % at 11 µM. hit rate 0.15% among 320,000; in the data active = inhibition above about 33%
Target sequence (P03206 whole entry, looked up): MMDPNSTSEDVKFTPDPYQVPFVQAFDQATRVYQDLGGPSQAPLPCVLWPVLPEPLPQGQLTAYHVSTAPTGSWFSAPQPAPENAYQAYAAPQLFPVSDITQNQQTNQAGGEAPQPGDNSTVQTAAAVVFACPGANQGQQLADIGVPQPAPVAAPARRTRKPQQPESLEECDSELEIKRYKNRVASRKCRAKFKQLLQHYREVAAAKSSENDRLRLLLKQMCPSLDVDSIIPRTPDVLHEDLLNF
EBNA-1 inhibitor: blocks EBNA-1 binding to DNA; EBNA-1 DNA binding, fluorescence polarization; inhibition, % at 14.8 µM; hit rate 0.34% among 300,000; AID 1950; in the data active = inhibition above about 28%
DNA FID counter-1: counter-screen for HCV NS3 helicase inhibitors: DNA intercalator displacement | DNA fluorescent intercalator displacement, fluorescence | inhibition, % at 7.9 µM | hit rate 0.17% among 290,000 | AID 1845;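 also: 0% = vehicle and 100% = reference compound; higher means more ethidium bromide displaced from hairpin DNA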
NR3A LBD binder: modulators (binders) of human NR3A ligand-binding domain | NR3A LBD differential scanning fluorimetry, Tm shift; 0% = protein alone, 100% = glycine-bound protein | Tm shift relative to glycine control, % at 25 µM | hit rate 2.5% among 340,000 | AID 1259313;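 active = melting temperature shift of at least 10% of the positive control shift, at one fixed dose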
NS3 hel confirm: HCV NS3 helicase inhibition, confirmation assay; inhibition, % at 10.9 µM; shares compounds with HCV NS3 hel inh; NS3 helicase DNA unwinding, Cy5 molecular beacon fluorescence; AID 1943; hit rate 31% among 1,600;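 active = inhibition above the mean of all tested compounds plus 3 SD, cutoff set per campaign, cut at about 36% in these data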
DNA FID counter-2: displaces DNA intercalator in HCV helicase counter-screen; shares compounds with HCV NS3 hel inh; DNA fluorescent intercalator displacement, fluorescence; inhibition, % at 7.9 µM; hit rate 4% among 1,600;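 also: 0% = vehicle and 100% = reference compound; higher means more displacement of ethidium bromide from the DNA hairpin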
* marks the source's active call; other numbers are inactive results. Hits are enriched below; roughly 3.6% of the tested compounds scored in any of these assays. Rule as the data show it, unless noted: active = inhibition above about 37%; inactive = the rest.

What do the screens show for `CCOc1cc(CNc2ccc(N(C)C)cc2)cc(Br)c1OCC(=O)NC(C)(C)C`?
HCV NS3 hel inh: 53*; ZTA DNA inh: active; EBNA-1 inhibitor: active; DNA FID counter-1: -24; NR3A LBD binder: -1; NS3 hel confirm: 16; DNA FID counter-2: -6

What do the screens show for `O=C(O)CCNc1ccc(NCCC(=O)O)c2c1C(=O)c1ccccc1C2=O`?
HCV NS3 hel inh: 60*; FGF22 binding: -1; ZTA DNA inh: 158*; EBNA-1 inhibitor: 128*; DNA FID counter-1: -8; NR3A LBD binder: 8; NS3 hel confirm: 35; DNA FID counter-2: 4

How did O=C(Nc1ccccc1)c1cc([N+](=O)[O-])ccc1N1CCCCC1 do in these assays?
FGF22 binding: 0; NR3A LBD binder: -6

What do the screens show for `CC(=O)c1cccc(NS(=O)(=O)c2ccc(C(=O)Nc3ccccc3)cc2)c1`?
HCV NS3 hel inh: 42*; FGF22 binding: 0; ZTA DNA inh: -5; EBNA-1 inhibitor: -6; DNA FID counter-1: -24; NR3A LBD binder: -1; NS3 hel confirm: -18; DNA FID counter-2: -2

What do the screens show for `Cc1c(C(=O)c2ccc(F)cc2F)c2ccccn2c1CCC#N`?
HCV NS3 hel inh: 49*; FGF22 binding: 0; ZTA DNA inh: -20; EBNA-1 inhibitor: -9; DNA FID counter-1: -3; NR3A LBD binder: -1; NS3 hel confirm: -7; DNA FID counter-2: 14

How did COC(=O)c1sccc1NC(=O)Cc1ccc(OC)c(OC)c1 do in these assays?
HCV NS3 hel inh: -14; ZTA DNA inh: 7; EBNA-1 inhibitor: 10; DNA FID counter-1: -11; NR3A LBD binder: 0

Results for Cc1cc2nc(=O)c(/C=C3\C=Nc4ccccc43)c(N)n2o1 ?
HCV NS3 hel inh: 43*; FGF22 binding: 0; ZTA DNA inh: 10; EBNA-1 inhibitor: 4; DNA FID counter-1: -5; NR3A LBD binder: 1; NS3 hel confirm: -4; DNA FID counter-2: 16

Results for Fc1ccccc1/C=N/n1c(COc2ccccc2)n[nH]c1=S ?
HCV NS3 hel inh: 50*; FGF22 binding: 0; ZTA DNA inh: 11; EBNA-1 inhibitor: -2; DNA FID counter-1: -20; NR3A LBD binder: -4; NS3 hel confirm: 9; DNA FID counter-2: -12

What do the screens show for `COc1ccc2cc(-c3cc(C(=O)O)c4ccccc4n3)ccc2c1`?
HCV NS3 hel inh: 40*; ZTA DNA inh: -6; EBNA-1 inhibitor: 4; DNA FID counter-1: -24; NR3A LBD binder: 4; NS3 hel confirm: 45*; DNA FID counter-2: -6

How did Cc1ccc(NS(=O)(=O)c2ccc3c(c2)CCN3C(=O)CCC(=O)O)cc1Cl do in these assays?
HCV NS3 hel inh: 48*; FGF22 binding: 0; ZTA DNA inh: -38; EBNA-1 inhibitor: -4; DNA FID counter-1: -18; NR3A LBD binder: -3; NS3 hel confirm: 23; DNA FID counter-2: -30

What do the screens show for `O=C(CC1SC(=O)N(c2ccccc2)C1=O)Nc1cccc2ccccc12` (configuration not stated)?
HCV NS3 hel inh: 46*; FGF22 binding: 0; ZTA DNA inh: 16; EBNA-1 inhibitor: -3; DNA FID counter-1: -9; NR3A LBD binder: 0; NS3 hel confirm: -4; DNA FID counter-2: -2

What do the screens show for `COCCNC(=O)c1c[nH]n2c(=O)cc(C3CCN(C(=O)OC(C)(C)C)CC3)nc12`?
HCV NS3 hel inh: 41*; FGF22 binding: 0; ZTA DNA inh: -3; EBNA-1 inhibitor: -5; DNA FID counter-1: -58; NR3A LBD binder: -1; NS3 hel confirm: -8; DNA FID counter-2: -27

Results for COc1ccc(CCNC(=O)c2ccc3nc(-c4ccco4)c(-c4ccco4)nc3c2)cc1OC ?
HCV NS3 hel inh: 52*; ZTA DNA inh: -12; EBNA-1 inhibitor: 3; DNA FID counter-1: -21; NR3A LBD binder: -5; NS3 hel confirm: 41*; DNA FID counter-2: -8

What do the screens show for `Cc1ccc(-c2nc(=S)c3c(n2Cc2ccco2)CCCC3)cc1`?
HCV NS3 hel inh: 41*; DNA FID counter-1: -9; NR3A LBD binder: 1; NS3 hel confirm: 18; DNA FID counter-2: -2

What do the screens show for `Cc1cccc(OCC(=O)N/N=C/C=C/c2ccco2)c1`?
HCV NS3 hel inh: 43*; FGF22 binding: 0; ZTA DNA inh: 6; EBNA-1 inhibitor: 6; DNA FID counter-1: -28; NR3A LBD binder: -1; NS3 hel confirm: -7; DNA FID counter-2: 4

Results for COc1ccc(NC(=O)N2CC3(C2)CN(C(=O)C2CCC2)[C@H](CO)c2c3c3ccc(OC)cc3n2C)cc1 ?
FGF22 binding: 0

How did Cc1cc(C2=NNC(=NCc3ccccc3)SC2)c(C)n1-c1c(C)n(C)n(-c2ccccc2)c1=O do in these assays?
HCV NS3 hel inh: 36*; FGF22 binding: 0; DNA FID counter-1: -35; NR3A LBD binder: -2; NS3 hel confirm: 7; DNA FID counter-2: -17

How did COc1cccc(CNc2ncnc3cc(Cl)ccc23)c1 do in these assays?
HCV NS3 hel inh: -9; FGF22 binding: 0; DNA FID counter-1: -7; NR3A LBD binder: 1

What do the screens show for `CCCCc1c(C)nc2c(OC)cccc2c1SCC(=O)O`?
HCV NS3 hel inh: 37*; FGF22 binding: 0; ZTA DNA inh: 2; EBNA-1 inhibitor: -6; DNA FID counter-1: -31; NR3A LBD binder: -2; NS3 hel confirm: -1; DNA FID counter-2: 0

Results for O=C(C[C@H]1C=C[C@@H](NS(=O)(=O)c2ccc(F)cc2)[C@@H](CO)O1)NCCc1ccncc1 ?
FGF22 binding: 0

What do the screens show for `O=C(O)CN1C(=O)/C(=C/c2ccc(N3CCCCC3)o2)SC1=S`?
HCV NS3 hel inh: 61*; FGF22 binding: 0; ZTA DNA inh: 3; EBNA-1 inhibitor: -4; DNA FID counter-1: -29; NR3A LBD binder: -2; NS3 hel confirm: 27; DNA FID counter-2: 0

What do the screens show for `COc1ccc(-c2nn(-c3ccccc3)cc2/C=C/C(=O)OCC(=O)Nc2ccc(C#N)cc2)cc1`?
HCV NS3 hel inh: 0; ZTA DNA inh: -5; EBNA-1 inhibitor: -11; DNA FID counter-1: -9; NR3A LBD binder: -18

What do the screens show for `O=C(O)c1cc(N/N=C/c2ccc(OCc3ccccc3)cc2)ccc1Cl`?
HCV NS3 hel inh: 42*; FGF22 binding: 0; ZTA DNA inh: -2; EBNA-1 inhibitor: 3; DNA FID counter-1: -25; NR3A LBD binder: -4; NS3 hel confirm: 67*; DNA FID counter-2: 5

How did c1ccc(-c2csc(Nc3cccnc3)n2)cc1 do in these assays?
HCV NS3 hel inh: -11; FGF22 binding: 0; ZTA DNA inh: -4; EBNA-1 inhibitor: -4; DNA FID counter-1: 7; NR3A LBD binder: -4

Results for CC1CCC2C(C1)OS(=O)(=O)NC2(C)C (configuration not stated) ?
HCV NS3 hel inh: 41*; ZTA DNA inh: 2; EBNA-1 inhibitor: 9; DNA FID counter-1: -19; NS3 hel confirm: 1; DNA FID counter-2: -2
